Results: ChEMBL document CHEMBL2034911, “Carbazole alkaloids from the stems of Clausena lansium” (J Nat Prod, 2012)
Calls of active or inactive are those of the source. The calls are words filed in the database; no cut-off is given here.

How the values were obtained:
Assay type in all cases: functional, cell-based
[1] = test system: PC-12; test: Neuroprotective activity in rat PC12 cells assessed as inhibition of SNP-induced cell death at 10 uM incubated 24 hrs post SNP-challenge for 24 hrs by MTT assay
Method in brief: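 PC12 cells were grown in DMEM with 5% FBS and 5% equine serum and seeded at 5000 cells/well for 24 h. Medium was switched to basic medium with 350 μM SNP for 24 h, with compound (DMSO stock, >1000-fold dilution) added at the same time, in triplicate. MTT was added for 4 h, formazan dissolved in DMSO, and A570 read. ANOVA with Newman–Keuls post hoc test.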

[2] = test system: PC-12; test: Neuroprotective activity in rat PC12 cells assessed as inhibition of serum starvation-induced cell death after 24 hrs by MTT assay
Method in brief: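 Serum-withdrawal model: PC12 cells (5000/well) were pre-grown 24 h in DMEM with 5% FBS and 5% equine serum, then moved to plain DMEM. Compound (DMSO stock, >1000-fold dilution) was added at the same time, in triplicate, and cells were incubated 24 h at 37 °C, 5% CO2. MTT was added for 4 h, formazan dissolved in DMSO, and A570 read. ANOVA with Newman–Keuls test.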

[3] = test system: PC-12; test: Neuroprotective activity in rat PC12 cells assessed as inhibition of amyloid beta(25 to 35)-induced cell death at 10 uM incubated 48 hrs […] by MTT assay
Method in brief: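 PC12 cells were grown in DMEM with 5% FBS and 5% equine serum and seeded at 5000 cells/well for 24 h. Basic medium with 15 μM Aβ25−35 was applied for 48 h, with compound (DMSO stock, >1000-fold dilution) co-added, in triplicate. Viability was measured by MTT (4 h), formazan dissolved in DMSO, and absorbance read at 570 nm. ANOVA/Newman–Keuls.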

| SMILES | Activity [1] | Activity [2] | Activity [3] |
| --- | --- | --- | --- |
| COc1cc2c(cc1O)[nH]c1c(CC=C(C)C)c(O)c(C=O)cc12 | inactive | inactive | Active |
| COc1ccc2[nH]c3c4c(c(C=O)cc3c2c1)OC(C)(C)C=C4 | Active | inactive | inactive |
| CC(C)=CCc1c(C=O)cc(O)c2[nH]c3ccccc3c12 | inactive | inactive | inactive |
| COc1c2c(cc3c1[nH]c1ccccc13)C(=O)C[C@@H]2O | inactive | inactive | inactive |
| COc1c2c(cc3c1[nH]c1ccccc13)C(=O)O[C@@H]2[C@H](O)C(C)(C)O | inactive | inactive | inactive |
| COc1cc2c(cc1O)[nH]c1cc(O)c(C=O)cc12 | Active | inactive | Active |
| CC(C)=CCc1c(C=O)cc2c([nH]c3ccccc32)c1O | inactive | inactive | Active |
| COc1c2c(cc3c1[nH]c1ccccc13)[C@H]1O[C@@H]([C@H]2O)C(C)(C)O1 | inactive | inactive | inactive |
| COc1ccc2[nH]c3ccc(C=O)cc3c2c1 | inactive | inactive | inactive |
| COc1ccc2[nH]c3cc(OC)c(C=O)cc3c2c1 | inactive | inactive | inactive |
| COc1c2c(cc3c1[nH]c1ccccc13)[C@H]1O[C@@H](C2)C(C)(C)O1 | Active | inactive | Active |
| COc1ccc2[nH]c3c(O)cc(C=O)cc3c2c1 | Active | inactive | inactive |
| COc1c2c(cc3c1[nH]c1ccccc13)C(=O)C(=C(C)C)C2 | inactive | inactive | inactive |
| COC(=O)c1ccc2[nH]c3ccc(OC)cc3c2c1 | Active | inactive | inactive |
| COc1cc(C=O)cc2c1[nH]c1ccccc12 | Active | inactive | Active |
| COc1c2c(cc3c1[nH]c1ccccc13)C(=O)O[C@H](C(C)(C)O)[C@H]2O | inactive | inactive | inactive |
| O=Cc1ccc2[nH]c3ccccc3c2c1 | inactive | inactive | inactive |
